Tests used:
C3 cells [1] = assay: CT-luci reporter gene assay to measure the ability to increase transcription of a […] linked to the human CT gene.
Phosphodiesterase 4 [2] = target: T1, Phosphodiesterase 4 (Homo sapiens, UniProt P27815+Q08499+Q07343+Q08493); assay: PDE4 30 assay to measure the percent rolipram activity of the PDE4 assay at 30 uM concentration of the compound.; type: protein assay
Summary of the method: (§1)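 U937 PDE4 preparation, 1 µM [3H]cAMP, 37 °C, test compound at 30 µM. Activity scaled to rolipram: no rolipram inhibition = 0%, full rolipram inhibition (10 µM) = 100%.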

C3 cells [3] = assay: Calcitonin (CT) secretion/RIA assay to measure the ability of compound to increase cellular levels and secretion of human CT.
Rattus norvegicus [4] = assay: The compound was tested for its bone protection activity at 30 mg/kg/day by intra peritoneal administration.; type: functional
Summary of the method: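 Mature female Sprague-Dawley rats, bilaterally ovariectomized or sham-operated, 4-5 days recovery; compound in 1% Tween 80 in saline, i.p. 30 mg/kg/day for 4 weeks; 7-8 rats per group. Proximal tibia trabecular BMD by QCT under ketamine/xylazine/acepromazine; % protection with OVX = 0%, sham = 100%; p < 0.05.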

C3 cells [5] = assay: CT-luci reporter gene assay to measure the ability to increase transcription of a […] linked to the human CT gene.; remark: listed apart in the source
Phosphodiesterase 4 [6] = target: T1, Phosphodiesterase 4; assay: Concentration at which 50% of the activity of the Phosphodiesterase 4 from Human U937 cells is inhibited; type: cell-based; details: u-937
Phosphodiesterase 4 [7] = target: T1, Phosphodiesterase 4; assay: Percent rolipram activity at 30 uM (PDE 30 assay); type: protein assay
Summary of the method: as §1

Phosphodiesterase 4 [8] = target: T1, Phosphodiesterase 4; assay: PDE4 30 assay to measure the percent rolipram activity of the PDE4 assay at 30 micro M concentration of the compound.; type: protein assay
Summary of the method: as §1

Rattus norvegicus [9] = assay: The compound was tested for its bone protection activity at 50 mg/kg/day by oral administration.

PDE4 inhibition relative to rolipram (Phosphodiesterase 4 [2]) [%]	IC50 (Phosphodiesterase 4 [6]) [µM]	Rolipram activity (Phosphodiesterase 4 [7]) [%]	PDE4 inhibition relative to rolipram (Phosphodiesterase 4 [8]) [%]	SMILES	TAR (C3 cells [1])	CTS (C3 cells [3])	Protection (Rattus norvegicus [4]) [%]	TAR (C3 cells [5])	Protection (Rattus norvegicus [9]) [%]
5				CCCCn1c(=O)c2c(ncn2S(=O)(=O)c2ccccc2)n(CCCC)c1=O	1.9	3.9			
59	1.2			CCCCn1c(=O)c2c(ncn2S(=O)(=O)c2ccc(OC)c(OC)c2)n(CCCC)c1=O		4.7	35	2.5	
		100		CCCCn1c(=O)c2c(ncn2CC(C)=O)n(CCCC)c1=O [DENBUFYLLINE]		3.5	49	2.1	
49				CCCCn1c(=O)c2c(ncn2S(=O)(=O)c2ccc(OC)cc2)n(CCCC)c1=O	1.9	4.6			
			100	CCCCn1c(=O)c2c(nc(C)n2S(=O)(=O)c2ccccc2)n(CCCC)c1=O		4		1.7	
			77	CCCCn1c(=O)n(CC=C(C)C)c(=O)c2c1ncn2S(=O)(=O)c1ccc(OC)c(OC)c1		3.7		2.8	
54				CCCCOc1ccc(S(=O)(=O)n2cnc3c2c(=O)n(CCCC)c(=O)n3CCCC)cc1		5		2.2	
			33	CCCCn1c(=O)c2c(ncn2S(=O)(=O)c2ccc(C(C)(C)C)cc2)n(CCCC)c1=O		5.1		1.8	
12				CCCCCCCCS(=O)(=O)n1cnc2c1c(=O)n(CCCC)c(=O)n2CCCC	2.1	4.7			
			25	CCCCn1c(=O)[nH]c(=O)c2c1ncn2S(=O)(=O)c1ccc(OC)c(OC)c1		0.8		1.3	
			17	CCCCn1c(=O)c2c(ncn2S(=O)(=O)c2cccc3ccccc23)n(CCCC)c1=O		4.5	37	2.5	
92				CCCCn1c(=O)c2c(ncn2S(=O)(=O)c2cc(C)ccc2C)n(CCCC)c1=O	2.6	6.6			
	6		58	CCCCn1c(=O)c2c(ncn2S(=O)(=O)c2c(C)cc(C)cc2C)n(CCCC)c1=O		4	50	1.9	
			0	CCCCCCCCn1c(=O)c2c(ncn2S(=O)(=O)c2ccc(OC)c(OC)c2)n(CCCC)c1=O		1.1		0.7	
			100	CCCCn1c(=O)c2c(nc(C)n2S(=O)(=O)c2ccc(OC)c(OC)c2)n(CCCC)c1=O		2.6		1.5	
			95	CCCCn1c(=O)c2c(nc(C)n2S(=O)(=O)CCCCl)n(CCCC)c1=O		4.1		1.7	
			97	CCCCn1c(=O)n(CC2CC2)c(=O)c2c1ncn2S(=O)(=O)c1ccc(OC)c(OC)c1		0.7		2.8	

PDE4 inhibition relative to rolipram (Phosphodiesterase 4 [2]) [%]	IC50 (Phosphodiesterase 4 [6]) [µM]	Rolipram activity (Phosphodiesterase 4 [7]) [%]	PDE4 inhibition relative to rolipram (Phosphodiesterase 4 [8]) [%]	SMILES	TAR (C3 cells [1])	CTS (C3 cells [3])	Protection (Rattus norvegicus [4]) [%]	TAR (C3 cells [5])	Protection (Rattus norvegicus [9]) [%]
53				CCCCn1c(=O)c2c(ncn2S(=O)(=O)c2ccccc2F)n(CCCC)c1=O	2	1.7			
61	1.3			CCCCn1c(=O)c2c(ncn2S(=O)(=O)c2ccccc2C(=O)OC)n(CCCC)c1=O	3.5	3.1			
0				CCCCn1c(=O)c2c(ncn2S(=O)(=O)c2ccc(OC(F)(F)F)cc2)n(CCCC)c1=O		4.9		2	
37				CCCCn1c(=O)c2c(ncn2S(=O)(=O)c2cccc([N+](=O)[O-])c2)n(CCCC)c1=O	2	2.9	30		
			85	CCCCn1c(=O)c2c(nc(C)n2S(=O)(=O)c2cccc([N+](=O)[O-])c2)n(CCCC)c1=O		3.7		1.8	
54				CCCCn1c(=O)c2c(ncn2S(=O)(=O)CCC)n(CCCC)c1=O	2.3	2.2			
18				CCCCn1c(=O)c2c(ncn2S(=O)(=O)c2ccc(NO)cc2)n(CCCC)c1=O		5.6		2	
15				CCCCn1c(=O)c2c(ncn2S(=O)(=O)CCCC)n(CCCC)c1=O	2	4.7	23		
	23.3		72	CCCCn1c(=O)c2c(ncn2S(=O)(=O)c2cc(C)c(Cl)cc2C)n(CCCC)c1=O		5.3	52	2.5	
	3.2		7	CCCCn1c(=O)c2c(ncn2S(=O)(=O)Cc2ccccc2)n(CCCC)c1=O		5.1	25	2.3	
			86	CCCCn1c(=O)n(CCC(C)C)c(=O)c2c1ncn2S(=O)(=O)c1ccc(OC)c(OC)c1		3.7		2.6	
84	25.2			CCCCn1c(=O)c2c(ncn2S(C)(=O)=O)n(CCCC)c1=O	1.9	4.7			
71	4.1			CCCCn1c(=O)c2c(ncn2S(=O)(=O)CCCCl)n(CCCC)c1=O	2.1	3.6	47		50
			87	CCCCn1c(=O)n(CC2CCC2)c(=O)c2c1ncn2S(=O)(=O)c1ccc(OC)c(OC)c1		0.9		2.9	
86				CCCCn1c(=O)c2c(ncn2S(=O)(=O)c2cc(F)ccc2C)n(CCCC)c1=O	2.8	6.6			
			94	CCCCn1c(=O)c2c(nc(C)n2S(=O)(=O)c2cccc3ccccc23)n(CCCC)c1=O		2.2		1.7	
			48	CCCCn1c(=O)c2c(ncn2S(=O)(=O)c2cccs2)n(CCCC)c1=O		2.9		2.2	
